From ChEMBL document CHEMBL4364333, “High-throughput screening of bioactive compounds via new catalytic reaction in the pooled mixture” (Bioorg Med Chem Lett, 2019)
The source made the active and inactive calls. The calls are words filed in the database; no cut-off is given here.

How the values were obtained:
Assay type in all cases: cell-based
[1] = test system: HeLa; assay: Cytotoxicity against human HeLa cells expressing alkaline phosphatase assessed as reduction in cell viability at 40 uM incubated for 3 hrs by WST-1 assay
In short: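 HeLa cells stably expressing soluble secretory alkaline phosphatase, seeded at equal numbers, exposed to diluted test material for 3 h. Cytotoxicity read out as the number of live cells.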

[2] = test system: HeLa; assay: Inhibition of alkaline phosphatase secretion in human HeLa cells at 40 uM incubated for 3 hrs
In short: (§1)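 HeLa cells stably expressing soluble secretory alkaline phosphatase, seeded at equal numbers, exposed to diluted test material for 3 h. Secretion read out as alkaline phosphatase enzymatic activity in the culture medium.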

[3] = test system: HeLa; assay: Inhibition of alkaline phosphatase secretion in human HeLa cells at 18 uM incubated for 3 hrs
In short: (§2)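 HeLa cells stably expressing soluble secretory alkaline phosphatase, seeded at equal cell numbers, were incubated with the test sample for 3 h. Alkaline phosphatase enzymatic activity in the culture medium was measured as the secretion read-out. Live cell number was counted in parallel to assess cytotoxicity.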

[4] = test system: HeLa; assay: Inhibition of alkaline phosphatase secretion in human HeLa cells at 50 uM incubated for 3 hrs; in short: as §2
[5] = test system: HeLa; assay: Inhibition of alkaline phosphatase secretion in human HeLa cells incubated for 3 hrs; in short: as §1

Row | Structure (SMILES) | Activity [1] | further results
1 | Cn1cc(C(c2c[nH]c3ccccc23)C(F)(F)F)c2ccccc21 (centres undefined) | Non-Toxic | –
2 | Cn1cc(C(c2cn(C)c3ccccc23)C(F)(F)C(F)(F)F)c2ccccc21 | Non-Toxic | –
3 | FC(F)(F)C(c1c[nH]c2ccccc12)c1c[nH]c2ccccc12 | Non-Toxic | inhibition [2]: Active
4 | C[C@H]1CCC/C=C/[C@@H]2C[C@H](O)C[C@H]2[C@H](O)/C=C/C(=O)O1 | – | inhibition [3]: Active
5 | FC(F)(F)C(F)(F)C(c1c[nH]c2ccc(Br)cc12)c1c[nH]c2ccc(Br)cc12 | Non-Toxic | –
6 | Fc1cc(F)c2c(c1)[C@H]1CCC[C@H]1C(c1cccnc1)N2 (some centres undefined) | – | inhibition [4]: Active
7 | Fc1ccc2[nH]cc(C(c3c[nH]c4ccc(F)cc34)C(F)(F)F)c2c1 | Non-Toxic | –
8 | COc1ccc2[nH]cc(C(c3c[nH]c4ccccc34)C(F)(F)F)c2c1 (centres undefined) | Non-Toxic | inhibition [5]: Active
9 | FC(F)(F)C(c1c[nH]c2ccc(Br)cc12)c1c[nH]c2ccc(Br)cc12 | Non-Toxic | inhibition [5]: Active
10 | Cn1cc(C(c2cn(C)c3ccccc23)C(F)(F)F)c2ccccc21 | Non-Toxic | –
11 | FC(F)(F)C(c1c[nH]c2ccccc12)c1c[nH]c2ccc(Br)cc12 (centres undefined) | Non-Toxic | inhibition [5]: Active
12 | Cn1cc(C(c2c[nH]c3ccccc23)C(F)(F)C(F)(F)F)c2ccccc21 (centres undefined) | Non-Toxic | –
13 | Fc1ccc2[nH]cc(C(c3c[nH]c4ccccc34)C(F)(F)F)c2c1 (centres undefined) | Non-Toxic | –
14 | FC(F)(F)C(F)(F)C(c1c[nH]c2ccccc12)c1c[nH]c2ccccc12 | Non-Toxic | inhibition [5]: Active
